Most compounds without a hit are left out; they make up all but 3% or so of the library.
Myeloid diff MLP = promotes myeloid progenitor differentiation; ER-HoxA9 myeloid progenitors, lysozyme-GFP differentiation, flow cytometry; AID 624256; calls only at 10 µM; 360,000 compounds, 1% hits;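 active = normalized GFP-positive differentiation at or above the plate's own cutoff, the solvent-only control mean plus 3 SD; inconclusive = no clear call, values can overlap the other calls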;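 also: cells exposed to compound for four days before flow analysis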
SENP1 FRET inh = SENP1 (human) catalytic domain inhibition; recombinant SENP1 catalytic domain, CyPet-SUMO1-YPet FRET cleavage; 360,000 compounds, 0.21% hits; inhibition, % at 10 µM;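 active = inhibition at least 30% at 10 µM, raw YFP signal under a set limit, fluorescence ratio 0.5 to 1.5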
Target sequence (Q9P0U3 419-644 limits assumed): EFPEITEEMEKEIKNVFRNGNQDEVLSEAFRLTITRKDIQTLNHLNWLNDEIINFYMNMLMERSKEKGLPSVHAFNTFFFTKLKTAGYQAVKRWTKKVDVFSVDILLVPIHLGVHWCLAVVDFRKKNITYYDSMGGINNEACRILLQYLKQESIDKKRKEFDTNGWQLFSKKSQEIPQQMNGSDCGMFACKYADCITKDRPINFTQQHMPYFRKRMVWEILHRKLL
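Compound: 10 µM single point, 0.5% DMSO; Test system: hSENP1 catalytic domain, recombinant; Timing: 50 min reaction at room temperature; Technique: FRET, CFP and YFP emission; Control set: no-enzyme wells low, DMSO-plus-enzyme wells high control.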
Granule exo inh = lytic granule exocytosis inhibition | TALL-104 LAMP-1 surface exposure, flow cytometry; cells stimulated with thapsigargin and PMA | inhibition, % at 10 µM | 360,000 compounds, 0.66% hits;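 active = inhibition above about 55%, limit read from the data; inconclusive = no clear call, values can overlap the other calls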
Pemphigus Ab inh = human desmoglein-3 autoantibody binding inhibition; DSG3-coupled beads, scFv-anti-DSG3-GFP binding, flow cytometry; stronger effect = lower value; binding (percent of control), % at 10 µM; 310,000 compounds, 0.48% hits;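 active = binding more than 3 SD below its plate's average and above zero; inconclusive = below that plate limit but binding exactly zero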;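 also: hits lower antibody fragment binding to DSG3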
Cardio protect = protects H9c2 cardiomyocytes from peroxide injury | H2O2 injury protection, ATPLite, 2 h | protection from H2O2 cell death, % at 20 µM | 360,000 compounds, 0.63% hits;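 active = compounds giving at least 50% protection of heart cells from peroxide-induced death in the single-dose screen, raw or plate-pattern-corrected value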
HNF4A DNA FP = change in binding of human HNF4 alpha to DNA; 360,000 compounds, 0.3% hits; AID 1224865; activity change, % at 10 µM; HNF4a-FITC DNA binding, fluorescence polarization, 1 h; P41235; in the data active = activity change above about 30%, passing the limit was not always enough
Numbers stand for hits.

Screening O=C(N/N=C/c1cccc2nccnc12)c1ccncc1 returned Myeloid diff MLP inactive, SENP1 FRET inh inactive, Granule exo inh inactive, Pemphigus Ab inh inactive, Cardio protect 65 and HNF4A DNA FP inactive.
`CCN(CC)C(=O)c1ncn(C)c1C(=O)N(CC)CC` gave Myeloid diff MLP inactive, SENP1 FRET inh inactive, Granule exo inh inactive, Pemphigus Ab inh inactive, Cardio protect inactive and HNF4A DNA FP inactive.
For Cc1ccc(F)cc1NC(=O)CN1C(=O)NC2(CCCc3ccccc32)C1=O (centres undefined) the results were Myeloid diff MLP inactive, SENP1 FRET inh inactive, Granule exo inh inactive, Pemphigus Ab inh inconclusive, Cardio protect inactive and HNF4A DNA FP inactive.
CSc1nnc(CCNS(=O)(=O)c2ccc(Br)cc2)n1C was read as Myeloid diff MLP inactive, SENP1 FRET inh inactive, Granule exo inh inactive, Pemphigus Ab inh inactive, Cardio protect inactive and HNF4A DNA FP inactive.
Screening O=C1Nc2ccc(Br)cc2/C1=N\N=C\C1=C(N2CCOCC2)C(=C/c2ccccc2)/CC1 returned Myeloid diff MLP inactive, SENP1 FRET inh inactive, Granule exo inh inactive, Pemphigus Ab inh 86, Cardio protect inactive and HNF4A DNA FP inactive.
For CC(=O)Nc1nc(-c2ccccc2)cc(-c2ccco2)c1C#N the results were Myeloid diff MLP inactive, SENP1 FRET inh inactive, Granule exo inh inactive, Pemphigus Ab inh inactive, Cardio protect inactive and HNF4A DNA FP inactive.
Screening CCOc1ccc(-n2nc3c(Cl)nnc(C)c3c2C)cc1 returned Myeloid diff MLP inactive, SENP1 FRET inh inactive, Granule exo inh inactive, Pemphigus Ab inh inactive, Cardio protect inactive and HNF4A DNA FP inactive.
Screening COC(=O)c1ccc2c(=O)[nH]c(COC(=O)CCC(=O)c3ccc(Cl)cc3)nc2c1 returned Myeloid diff MLP inactive, SENP1 FRET inh inactive, Granule exo inh inactive, Pemphigus Ab inh inactive, Cardio protect inactive and HNF4A DNA FP inactive.
`Cc1cccn2c(=O)c3cc(C(=O)NC(C)C)c(=N)n(Cc4ccncc4)c3nc12` gave Myeloid diff MLP inactive, SENP1 FRET inh inactive, Granule exo inh inactive, Pemphigus Ab inh inactive, Cardio protect inactive and HNF4A DNA FP 52.
`O=C(Cc1c(F)cccc1Cl)N1CCN(S(=O)(=O)c2cccs2)CC1` gave Myeloid diff MLP inactive, SENP1 FRET inh inactive, Granule exo inh inactive, Cardio protect inactive and HNF4A DNA FP inactive.
Screening CC(C)(C)C(=O)Nc1cc(NC(=O)C(C)(C)C)cc(C(=O)Nc2cc(C(=O)O)cc(C(=O)O)c2)c1 returned Myeloid diff MLP inactive, SENP1 FRET inh inactive, Granule exo inh inactive, Pemphigus Ab inh inactive, Cardio protect inactive and HNF4A DNA FP inactive.
`CCOc1ccccc1N1CCN(C(=O)/C=C/c2cccc([N+](=O)[O-])c2)CC1` gave Myeloid diff MLP active, SENP1 FRET inh inactive, Granule exo inh inactive, Pemphigus Ab inh inactive, Cardio protect inactive and HNF4A DNA FP inactive.
Screening O=C(/C=C/c1ccc([N+](=O)[O-])cc1)Nc1cccnc1 returned Myeloid diff MLP inactive, SENP1 FRET inh inactive, Granule exo inh inactive, Pemphigus Ab inh inactive, Cardio protect inactive and HNF4A DNA FP inactive.
CCn1c(SCC(=O)Nc2ccc(OC)c(S(=O)(=O)N3CCCCC3)c2)nnc1C1CC1 was read as Myeloid diff MLP inactive, SENP1 FRET inh inactive, Granule exo inh inactive, Pemphigus Ab inh inactive, Cardio protect inactive and HNF4A DNA FP inactive.
`COc1cc(SC)ccc1C(=O)Nc1cccc(C2OCCCO2)c1` gave Myeloid diff MLP inactive, SENP1 FRET inh inactive, Granule exo inh inactive, Pemphigus Ab inh inactive, Cardio protect inactive and HNF4A DNA FP inactive.
Screening CCOC(=O)[C@H]1[C@H]2COc3ccc(Br)cc3[C@@H]2N2C(=O)c3cc(OC)c(OC)cc3NC(=O)[C@@]12C returned Myeloid diff MLP inactive, SENP1 FRET inh inactive, Granule exo inh inactive, Pemphigus Ab inh inactive, Cardio protect 50 and HNF4A DNA FP inactive.
Screening Cc1cccn2c(=O)c(/C=C(\C#N)C(=O)NCc3ccco3)c(N3CCCCC3)nc12 returned Myeloid diff MLP active, SENP1 FRET inh inactive, Granule exo inh inactive, Pemphigus Ab inh inactive, Cardio protect inactive and HNF4A DNA FP inactive.
N#C/C(C(=O)NCc1ccccc1)=C1/N=C(NC(=O)c2cccs2)c2ccccc21 was read as Myeloid diff MLP active, SENP1 FRET inh inactive, Granule exo inh inactive, Pemphigus Ab inh 85, Cardio protect inactive and HNF4A DNA FP inactive.
`COC1=C(Br)C(=O)c2ncccc2C1=O` gave Myeloid diff MLP inactive, SENP1 FRET inh inactive, Granule exo inh 107, Cardio protect inactive and HNF4A DNA FP inactive.
Screening COc1cccc(NC(=S)N/N=C2\CC(C)(C)Oc3ccc(O)cc32)c1 returned Myeloid diff MLP inactive, SENP1 FRET inh inactive, Granule exo inh inactive, Pemphigus Ab inh inactive, Cardio protect inactive and HNF4A DNA FP inactive.
`COc1ccccc1C(=O)Nc1nc(-c2ccc3c(c2)OCCO3)cs1` gave Myeloid diff MLP inactive, SENP1 FRET inh inactive, Granule exo inh inactive, Pemphigus Ab inh inactive, Cardio protect 64 and HNF4A DNA FP inactive.
`O=c1c2c([N+](=O)[O-])cc([N+](=O)[O-])cc2sn1-c1ccc(Br)cc1` gave Myeloid diff MLP inactive, SENP1 FRET inh inactive, Granule exo inh 91.9, Pemphigus Ab inh -121.2, Cardio protect inactive and HNF4A DNA FP inactive.
Screening COc1cc2c(cc1OC)C(=O)N1[C@H]3c4ccccc4OC[C@@H]3[C@H](c3ccccc3)[C@]1(C)C(=O)N2 returned Myeloid diff MLP inactive, SENP1 FRET inh inactive, Granule exo inh 65, Pemphigus Ab inh inactive, Cardio protect inactive and HNF4A DNA FP inactive.
For O=C(NNC(=O)c1cccnc1SCc1cccc([N+](=O)[O-])c1)c1ccccn1 the results were Myeloid diff MLP inconclusive, SENP1 FRET inh inactive, Granule exo inh inactive, Pemphigus Ab inh inactive, Cardio protect 83 and HNF4A DNA FP inactive.
For COc1cc(/C=C2/SC(=Nc3ccc(O)cc3)NC2=O)cc(OC)c1O the results were Myeloid diff MLP active, SENP1 FRET inh inactive, Granule exo inh inactive, Pemphigus Ab inh inactive, Cardio protect inactive and HNF4A DNA FP inactive.
`O=C(CSc1nc2ccccc2s1)N1c2ccccc2Sc2ccc(Cl)cc21` gave Myeloid diff MLP inactive, SENP1 FRET inh inactive, Granule exo inh inactive, Pemphigus Ab inh inactive, Cardio protect inactive and HNF4A DNA FP inactive.
Cc1nc(Nc2ccccc2)sc1C(=O)c1ccccc1 was read as Myeloid diff MLP inactive, SENP1 FRET inh inactive, Granule exo inh inactive, Pemphigus Ab inh 80, Cardio protect inactive and HNF4A DNA FP inactive.

High-throughput results (PubChem BioAssay)
